From ChEMBL document CHEMBL1154243, “Chemical Constituents of the Roots of Euphorbia micractina” (J Nat Prod, 2009)
The source made the active and inactive calls. The rule behind the calls is not given here.

Columns and labels:
A2780 = assay: Cytotoxicity against human A2780 cells after 4 days by MTT assay; type: functional, cell-based
[1] = biological target: T1, Tyrosine-protein phosphatase non-receptor type 1 (Homo sapiens) (UniProt P18031); assay: Inhibition of GST-tagged human PTP1B
T1 sequence (whole entry): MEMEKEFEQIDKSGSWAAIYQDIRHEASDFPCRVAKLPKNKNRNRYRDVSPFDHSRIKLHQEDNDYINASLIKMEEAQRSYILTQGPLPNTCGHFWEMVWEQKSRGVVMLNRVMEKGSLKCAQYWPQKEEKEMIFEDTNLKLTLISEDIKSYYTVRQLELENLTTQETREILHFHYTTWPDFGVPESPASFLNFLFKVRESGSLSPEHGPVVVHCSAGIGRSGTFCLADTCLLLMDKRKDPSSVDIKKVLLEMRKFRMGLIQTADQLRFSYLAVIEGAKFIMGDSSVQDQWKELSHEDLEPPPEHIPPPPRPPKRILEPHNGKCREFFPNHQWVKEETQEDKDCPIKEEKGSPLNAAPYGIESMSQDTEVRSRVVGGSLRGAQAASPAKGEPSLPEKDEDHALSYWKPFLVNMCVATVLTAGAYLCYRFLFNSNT

[2] = tested on: Human immunodeficiency virus 1; assay: Antiviral activity against HIV-1 NL4-3 expressing VSV-G envelope infected in human 293T cells assessed as inhibition of viral replication after 48 hrs by Luciferase reporter gene assay; type: functional, organism-based
Method in brief: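 VSV-G-pseudotyped, env-deficient pNL4-3.luc.R-E- virions made by calcium phosphate cotransfection of 293 cells, then filtered. Virions quantified by p24 ELISA and diluted to 0.2 ng p24/mL. Compounds added 15 min before virus, with solvent-only blank. Luciferase in lysates read 48 h post-infection. Zidovudine served as positive control.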

| Structure (SMILES) | Activity (A2780) | inhibition [1] | inhibition [2] | Activity [2] | IC50 (A2780; A2780, 96 h) | IC50 ([2]; Human immunodeficiency virus 1, NL4-3, HEK-293T) |
| --- | --- | --- | --- | --- | --- | --- |
| C=C(C)[C@@H](CC[C@H](C)[C@@H]1CC[C@]2(C)C3=C(CC[C@@]12C)[C@@]1(C)CC[C@H](O)C(C)(C)[C@@H]1CC3=O)OO | inactive | inactive | inactive | – | – | – |
| C=C(C)[C@H](CC[C@H](C)[C@@H]1CC[C@]2(C)C3=C(CC[C@@]12C)[C@@]1(C)CC[C@H](O)C(C)(C)[C@@H]1CC3=O)OO | inactive | inactive | inactive | – | – | – |
| C[C@@H](C/C=C/C(C)(C)OO)[C@@H]1CC[C@]2(C)C3=C(CC[C@@]12C)[C@@]1(C)CC[C@H](O)C(C)(C)[C@@H]1CC3=O | inactive | inactive | inactive | – | – | – |
| COc1cc2ccc(=O)oc2cc1O | inactive | inactive | – | inactive | – | – |
| CC1=C2C=C3CC[C@@H]4C(C)(C)C(=O)CC[C@@]4(C)[C@@H]3C[C@H]2OC1=O | inactive | inactive | – | inactive | – | – |
| CCCCCCCCCC/C=C\CCCCCC(=O)OC(CO)CO | inactive | inactive | – | inactive | – | – |
| C=C(C)[C@@H]1CC[C@]2(CO)CC[C@]3(C)[C@H](CC[C@@H]4[C@@]5(C)CC[C@H](O)C(C)(C)[C@@H]5CC[C@]43C)[C@@H]12 [BETULIN] | – | inactive | – | inactive | 6.1 µM | – |
| C=C(C)[C@H](O)CC[C@H](C)[C@@H]1CC[C@]2(C)C3=CC[C@H]4C(C)(C)[C@@H](O)CC[C@]4(C)C3=CC[C@@]12C | inactive | inactive | inactive | – | – | – |
| CC[C@H](CC[C@@H](C)[C@H]1CC[C@H]2[C@@H]3CC=C4C[C@@H](O)CC[C@]4(C)[C@H]3CC[C@]12C)C(C)C | inactive | inactive | – | inactive | – | – |
| CC1(C)CC[C@]2(CO)CC[C@]3(C)C(=CC[C@@H]4[C@@]5(C)CC[C@H](O)C(C)(C)[C@@H]5CC[C@]43C)[C@@H]2C1 | inactive | inactive | – | inactive | – | – |
| C=C(C)[C@H](CC[C@@H](C)[C@@H]1CC[C@]2(C)C3=C(CC[C@@]12C)[C@@]1(C)CC[C@H](O)C(C)(C)[C@@H]1CC3=O)OO | inactive | inactive | inactive | – | – | – |
| C/C1=C\[C@@H]2[C@H](CC[C@@]3(C)O[C@@H]3[C@H]3[C@@H](O)[C@@H](C)C[C@]3(OC(=O)c3ccccc3)C1=O)C2(C)C | inactive | inactive | – | inactive | – | – |
| O=C(O)/C=C/c1ccccc1 | inactive | inactive | – | inactive | – | – |
| COc1ccc(C(=O)OCCc2ccc(O)cc2)cc1 | inactive | inactive | – | inactive | – | – |
| C[C@H]1[C@H](C)CC[C@]2(CO)CC[C@]3(C)C(=CC[C@@H]4[C@@]5(C)CC[C@H](O)C(C)(C)[C@@H]5CC[C@]43C)[C@H]12 | inactive | inactive | – | inactive | – | – |
| CC1=C2C=C3CC[C@@H]4C(C)(C)[C@H](O)CC[C@@]4(C)[C@@H]3C[C@H]2OC1=O | inactive | inactive | – | inactive | – | – |
| CCCCC/C=C/C=C\C(=O)O[C@H]1C(C)=C[C@]23C(=O)[C@@H](C=C(COC(C)=O)[C@@H](O)[C@]12O)[C@H]1[C@@H](C[C@H]3C)C1(C)C | inactive | inactive | – | inactive | – | – |
| CC(=O)O[C@H]1CC[C@@]2(C)[C@@H]3C[C@@H]4OC(=O)C(C)=C4C=C3CC[C@@H]2C1(C)C | inactive | inactive | – | inactive | – | – |
| CC1=C2C=C3CC[C@@H]4C(C)(C)[C@@H](O)CC[C@@]4(C)[C@@H]3C[C@H]2OC1=O | inactive | inactive | – | inactive | – | – |
| CC(=O)O[C@]12C[C@H](C)[C@H](O)[C@@H]1/C=C(\C)CC[C@H]1[C@@H](/C=C(\C)C2=O)C1(C)C | inactive | inactive | – | inactive | – | – |
| CCCCCCCCCCCCCCCCCCCCCCCCCCCCCCO | inactive | inactive | – | inactive | – | – |
| CCCCCCCCCCCCCCCC(=O)OCC(O)CO (stereo not given) | inactive | inactive | – | inactive | – | – |
| C=C(C)[C@H](O)CC[C@H](C)[C@@H]1CC[C@]2(C)C3=C(CC[C@@]12C)[C@@]1(C)CC[C@H](O)C(C)(C)[C@@H]1CC3 | inactive | inactive | inactive | – | – | – |
| C/C1=C\[C@@H]2[C@H](CC[C@@]3(C)O[C@@H]3[C@H]3[C@@H](O)[C@@H](C)C[C@]3(OC(=O)/C=C/c3ccccc3)C1=O)C2(C)C [JOLKINOL B] | inactive | inactive | – | – | – | 12.6 µM |
| C[C@@H](C/C=C/C(C)(C)OO)[C@@H]1CC[C@]2(C)C3=C(C(=O)C[C@@]12C)[C@@]1(C)CC[C@H](O)C(C)(C)[C@@H]1CC3=O | inactive | inactive | inactive | – | – | – |
